In the library only some 2.8% were active in any assay of this set; here they are far more common.
E-selectin induc – E-selectin induction on HUVECs. activation, % at 7.58 µM. actives 0.37% (n = 260,000). HUVEC E-selectin immunofluorescence imaging; normalized: neutral wells 0, TNF-alpha wells 100. P16581;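 active means mean E-selectin-positive cell signal at least 10% of the positive control, reached in at least 60% of replicates, without over 20% cell loss; inconclusive means no rule given, readout overlaps actives, possibly toxicity-flagged; inactive means the rest, including those meeting only one limit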
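Read-out: % PE-positive cells | Test system: HUVEC | Doses: One compound dose added by pin transfer | Buffer or medium: EGM-2 over gelatin coat | Signal: Immunofluorescence imaging | Benchmarks: TNF-alpha, DMSO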
DENV2 CPE – DENV2-induced cell death inhibition | DENV2-infected cells, cytopathic effect rescue, plate reader | CPE inhibition, % at 9.99 µM | actives 1.7% (n = 350,000); in the data active means CPE inhibition above about 20%, passing the limit was not always enough; inconclusive means no clear call, values can overlap the other calls; tested in BHK-21 cells;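 further: 0% = median of neutral control wells and 100% = median of positive control wells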
SIRT5 block – sirtuin-5 (human) deacylase inhibition | inhibition, % at 15 µM | Purified SirT5, succinyl-peptide AMC, trypsin-coupled fluorescence | actives 1.1% (n = 330,000); in the data active means inhibition above about 15%; inconclusive means no clear call, values can overlap the other calls
Target sequence (Q9NXA8 whole entry, looked up): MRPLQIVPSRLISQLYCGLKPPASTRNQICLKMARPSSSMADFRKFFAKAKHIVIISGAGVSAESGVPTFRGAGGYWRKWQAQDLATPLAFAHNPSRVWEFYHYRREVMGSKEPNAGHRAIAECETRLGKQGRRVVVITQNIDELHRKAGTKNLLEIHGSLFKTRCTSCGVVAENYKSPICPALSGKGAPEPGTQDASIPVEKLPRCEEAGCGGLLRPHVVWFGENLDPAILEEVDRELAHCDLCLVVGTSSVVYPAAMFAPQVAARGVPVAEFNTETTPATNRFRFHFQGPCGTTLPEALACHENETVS
The depositor's hits bear a star; ? = inconclusive; . = not tested or not shown; ! = a repeat was not active.

SMILES	E-selectin induc	DENV2 CPE	SIRT5 block
COc1ccc(-c2noc(Cn3cc(S(=O)(=O)N4CCCC4)ccc3=O)n2)cc1	0	1	22*
CCCc1ccc2c(C)cccc2n1	.	-5	-1
C[C@@H]1CN([C@H](C)CO)S(=O)(=O)c2ccc(C#CC3CCCC3)cc2O[C@@H]1CN(C)C(=O)Cc1ccccc1	0	0	3
CCCCCCCCCCCCN1[C@@H](CC(=O)O)c2cc(C(F)(F)F)ccc2S1(=O)=O	1	?	.
Cc1cccc(C)c1OCC(=O)OC/C(O)=C(\C#N)c1nc2ccccc2[nH]1	.	33*	.
CCC(=O)Nc1ccc2c(c1)C(=O)N(C)[C@@H]1CC[C@H](CC(=O)NCc3ccccc3)O[C@@H]1CO2	0	6	-1
Cc1noc(C)c1S(=O)(=O)Nc1ccc2c(c1)C(=O)N([C@@H](C)CO)C[C@@H](C)[C@H](CN(C)C(=O)Nc1ccc(F)cc1)OCCCC[C@@H](C)O2	1	-4	12
CN1CCN(C(=O)C[C@@H]2C[C@@H]3c4cc(NC(=O)Nc5ccc(C(F)(F)F)cc5)ccc4O[C@@H]3[C@H](CO)O2)CC1	0	12	-5
Cc1cccc(S(=O)(=O)N(C)C[C@H]2OCc3cn(nn3)CCCC(=O)N([C@@H](C)CO)C[C@@H]2C)c1	0	47*!	-2
COc1ccc(S(=O)(=O)N(C)C[C@@H]2Oc3ncc(/C=C/c4ccccc4)cc3C(=O)N([C@@H](C)CO)C[C@@H]2C)cc1	0	1	-7
CCCC(=O)N1C[C@H]2[C@@H](c3ccccc31)[C@@H](CO)N2C(=O)Nc1ccc(F)cc1	0	28*	0
CCCC#Cc1cnc2c(c1)C(=O)N([C@@H](C)CO)C[C@H](C)[C@@H](CN(C)C(=O)C1CCC1)O2	0	10	5
Cn1nc(C(=O)NNC(=O)c2ccccc2F)c2ccccc2c1=O	.	14	1
Cc1ccc(-c2ccc(CN3C(C(C)C)C(=O)N(Cc4cn(CCC5OCCO5)nn4)CCS3(=O)=O)cc2)c(C)c1 (stereo not drawn)	0	-2	26*
Cc1nnc(NC(=O)CSc2ccc3nnc(-c4ccccn4)n3n2)s1	.	.	-5
CCOC(=O)c1c(CSc2ccsc2)n(C)c2cc(Br)c(O)c(CN(C)C)c12	1	8	20*
Cc1noc(C)c1NC(=O)N(C)C[C@H]1Oc2ccc(NS(=O)(=O)c3cccs3)cc2C(=O)N([C@H](C)CO)C[C@H]1C	29*	-1	0
Cc1ccc(S(=O)(=O)N2CCN(C(=O)COC(=O)Cc3ccc(Cl)cc3)CC2)c(C)c1	.	25*	3
COC(=O)C1=C(C)NC(=O)/C1=C\c1cc(C)n(-c2ccccc2F)c1C	.	5	-3
Cc1cc(N2C(=O)C(O)=C(C(=O)c3ccco3)C2c2cccc(O)c2)no1 (stereo not drawn)	.	0	0
CCCC(=O)Nc1ccc2c(c1)OC[C@H](C)N(CC1CCCC1)C[C@H](C)[C@@H](OC)CN(C)C2=O	0	16	3
CCOC(=O)N1CCC(NC(=O)Cn2nc(-c3ccccc3)ccc2=O)CC1	.	-3	18*
COc1ccc(C#Cc2ccc([C@H]3[C@H](CO)N4CCCCN(C(=O)Nc5ccc(F)cc5)C[C@@H]34)cc2)cc1	0	-6	-4
CC1(C)c2[nH]c3ccccc3c2C[C@@H]2C(=O)N(Cc3ccc(F)cc3)C(=O)N21	1	-15	.
COc1ccc(S(=O)(=O)N(C)C[C@@H]2OCCCC[C@H](C)Oc3ccc(NS(=O)(=O)c4ccc(F)cc4)cc3C(=O)N([C@@H](C)CO)C[C@H]2C)cc1	0	-6	17*
SMILES	E-selectin induc	DENV2 CPE	SIRT5 block
C[C@H](c1ccccc1)N1C[C@@H](COCc2ccccc2)Oc2cccc(Oc3ccccc3)c2S1(=O)=O	0	0	.
CCCC(=O)Nc1ccc2c(c1)OC[C@H](C)N(C(=O)C1CCCC1)C[C@H](C)[C@@H](OC)CN(C)C2=O	0	-2	-8
COc1ccccc1CNC(=O)C[C@@H]1C[C@@H]2c3cc(NC(=O)Nc4ccccc4F)ccc3O[C@@H]2[C@@H](CO)O1	0	19	-2
COc1ccc(NC(=O)Nc2ccc3c(c2)C(=O)N([C@@H](C)CO)C[C@@H](C)[C@H](CN(C)S(=O)(=O)c2ccc(Cl)cc2)OCCCC[C@@H](C)O3)cc1	.	36*	-2
Cc1ccc(-c2cnc3c(c2)C(=O)N([C@@H](C)CO)C[C@@H](C)[C@@H](CN(C)CC2CC2)O3)cc1	0	-5	16*
O=C(/C=C/c1ccco1)NC(=S)Nc1ccc(C(=O)O)cc1	1	1	22*
COc1cccc(C#Cc2ccc3c(c2)[C@H]2[C@H](CCN2C(=O)Cc2ccccc2)[C@H](CO)N3)c1	-1	7	6
O=C(C[C@@H]1C[C@H]2c3cc(NC(=O)c4ccc5c(c4)OCO5)ccc3O[C@H]2[C@@H](CO)O1)NCc1ccc(Oc2ccccc2)cc1	0	4	-2
COc1cccc(/C=N/NC(=O)C(=O)N/N=C/c2cccc(OC)c2OC)c1OC	.	85*	-3
COc1ccccc1-c1ccccc1[C@@H]1[C@@H](CO)N(C(=O)C2CCC2)[C@H]1C#N	0	-11	2
Cc1cc(-c2c(C)[nH]n(-c3ccccc3)c2=O)n[nH]1	0	0	-8
O=C(Nc1ccn(CC(=O)N2CCN(c3ccccn3)CC2)c(=O)n1)OCc1ccccc1	0	119*	.
CNC[C@@H]1OCCCC[C@H](C)Oc2ccc(NC(=O)Nc3ccccc3)cc2C(=O)N([C@@H](C)CO)C[C@@H]1C	0	12	-4
CO[C@@H]1CN(C)C(=O)c2ccc(NC(=O)NC(C)C)cc2OC[C@@H](C)N(CCC(F)(F)F)C[C@H]1C	0	-7	4
Cc1ccccc1S(=O)(=O)NC(=O)C1(C)CCN1C(=O)CCc1ccccc1 (stereo not drawn)	.	-18	-2
C[C@@H]1CN([C@H](C)CO)C(=O)c2cc(NS(C)(=O)=O)ccc2O[C@@H](C)CCCCO[C@@H]1CN(C)S(=O)(=O)c1ccc(Cl)cc1	0	1	0
C[C@H](CO)N1C[C@H](C)[C@@H](CN(C)Cc2ccncc2)Oc2cc(-c3ccccc3F)ccc2S1(=O)=O	0	-9	7
O=C(Nc1ccnn1C1CCN(Cc2ccc(Cl)cc2)CC1)C1CCCC1	0	-5	-3
CCOC(=O)C[C@@H]1OC2CCCCC2N1S(=O)(=O)c1ccc(C)cc1 (stereo partly drawn)	-4	-3	3
COc1ccc(NC(=O)Nc2ccc3c(c2)C(=O)N([C@@H](C)CO)C[C@H](C)[C@H](CN(C)C)O3)cc1	-8	-5	-2
C[C@@H]1CN([C@H](C)CO)C(=O)c2cc(NC(=O)Nc3cccc4ccccc34)ccc2O[C@H]1CN(C)Cc1ccc(C(=O)Nc2ccccc2N)cc1	-3	8	.
CCS(=O)(=O)Nc1ccc2c(c1)C(=O)N(C)[C@@H]1CC[C@@H](CC(=O)Nc3ccccc3)O[C@H]1CO2	0	7	-2
C[C@@H]1CN([C@@H](C)CO)C(=O)Cc2cc(NS(C)(=O)=O)ccc2O[C@H]1CN(C)Cc1ccncc1	440*	7	-2
CCOC(=O)c1cccc(NC(=O)Nc2ccc(OCC)cc2)c1	.	.	-7
C[C@@H]1CN([C@@H](C)CO)C(=O)c2cc(-c3ccc(F)cc3)cnc2O[C@H]1CN(C)CC1CCCC1	2	54*	-2

Screening results as filed in PubChem BioAssay.
